As usually defined, the IC50 is the concentration at which inhibition is half-maximal.

Data set [1] in a line: Inhibition of HDAC1/2/3/8 in human U-937 cells assessed as increase in H3K9/14 acetylation at 10 uM measured after 12 to 24 hrs by Western blot analysis. The class given is cell-based. To be noted: u-937, 10 µM, time 12-24 hrs. The method in brief:
(§1)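 HCT-116 or U937 cells treated at 10 µM for 12 and 24 h. […] Western blot used 40 µg total protein or 5 µg acid-extracted histone. Blots probed for cleaved PARP, acetylated tubulin, H3K9/14ac and Hsp90(AcLys294), normalized to GAPDH or H4. Compared with control cells by one-way ANOVA and Dunnett's test.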
Background: A western blot detects proteins with antibodies after separation by electrophoresis.

A short description of data set [2]: Solubility of compound in pH 3 buffer at 250 uM measured after 24 hrs by HPLC/UV/DAD method. The class given is physicochemical. The following applies: pH 3, 24 h. The method in brief:
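10 mM DMSO stock diluted to 250 µM (2.5% DMSO) in 50 mM acetic acid, pH 3.0, and shaken 24 h at 25 °C. For solubility, samples filtered, diluted 1:2, quantified by HPLC-UV at 254 nm against a standard. For stability, percent remaining taken as the 24 h peak area over the T0 peak area. Triplicate analyses averaged.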

The next data set concerns U-937. In words: Cytotoxicity against human U-937 cells assessed as reduction in cell viability measured after 48 hrs by MTT assay. The class given is functional, cell-based. To be noted: U-937, 48 h. The essentials: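 U937 cells grown in RPMI-1640 with 10% FBS, 2 mM L-glutamine and penicillin-streptomycin. 2.5×10^4 cells/well treated in triplicate at 50, 25, 10, 5 and 1 µM for 12, 24 or 48 h. MTT 0.5 mg/ml added for 3 h, plate centrifuged 5 min at 1200 rpm, crystals dissolved in isopropanol, A570 read. IC50 derived from the concentration series.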

Data set [3] deals with T1, Protein deacetylase HDAC6 (Homo sapiens) (UniProt Q9UBN7).
T1 sequence (whole entry): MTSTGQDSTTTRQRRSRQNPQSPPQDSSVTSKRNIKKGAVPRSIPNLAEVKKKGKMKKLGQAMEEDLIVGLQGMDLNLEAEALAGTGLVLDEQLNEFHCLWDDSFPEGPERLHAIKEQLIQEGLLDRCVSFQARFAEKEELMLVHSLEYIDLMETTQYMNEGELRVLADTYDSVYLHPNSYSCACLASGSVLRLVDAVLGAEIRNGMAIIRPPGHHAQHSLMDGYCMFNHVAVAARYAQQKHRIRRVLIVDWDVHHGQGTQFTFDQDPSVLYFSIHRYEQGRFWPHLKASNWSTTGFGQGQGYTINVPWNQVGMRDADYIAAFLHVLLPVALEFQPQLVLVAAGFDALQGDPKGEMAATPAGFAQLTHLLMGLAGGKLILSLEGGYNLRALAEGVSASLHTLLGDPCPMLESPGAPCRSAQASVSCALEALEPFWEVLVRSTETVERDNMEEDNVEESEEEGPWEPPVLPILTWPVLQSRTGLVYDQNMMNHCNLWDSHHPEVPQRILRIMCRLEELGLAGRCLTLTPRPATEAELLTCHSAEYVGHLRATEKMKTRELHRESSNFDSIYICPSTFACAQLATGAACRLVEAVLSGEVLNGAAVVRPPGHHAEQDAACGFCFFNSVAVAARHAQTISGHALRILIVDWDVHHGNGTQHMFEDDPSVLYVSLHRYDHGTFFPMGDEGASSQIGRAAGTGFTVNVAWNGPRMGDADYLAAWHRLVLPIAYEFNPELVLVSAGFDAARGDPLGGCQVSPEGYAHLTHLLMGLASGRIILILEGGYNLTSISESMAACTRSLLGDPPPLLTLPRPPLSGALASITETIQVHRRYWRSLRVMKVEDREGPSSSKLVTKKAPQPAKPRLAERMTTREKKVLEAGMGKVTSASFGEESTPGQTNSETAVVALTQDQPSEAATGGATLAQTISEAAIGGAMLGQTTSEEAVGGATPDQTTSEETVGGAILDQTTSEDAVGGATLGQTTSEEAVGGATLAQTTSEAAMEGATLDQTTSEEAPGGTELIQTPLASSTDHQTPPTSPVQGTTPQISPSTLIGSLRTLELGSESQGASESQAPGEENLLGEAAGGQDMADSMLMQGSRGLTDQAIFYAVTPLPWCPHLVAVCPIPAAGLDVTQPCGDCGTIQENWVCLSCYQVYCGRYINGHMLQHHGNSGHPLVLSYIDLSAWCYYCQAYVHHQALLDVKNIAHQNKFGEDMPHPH
Nature of the data set: Inhibition of HDAC6 in human HCT-116 cells assessed as increase in alpha-tubulin acetylation at 10 uM measured after 12 to 24 hrs by Western blot analysis relative to control. The class given is cell-based. To be noted: time 12-24 hrs. The essentials: as §1

The nature of data set [4]: Mutagenicity in Salmonella typhimurium TA100 at 5 to 230 uM measured after 90 mins in presence of rat liver S9 fraction by Ames test. The following applies: salmonella enterica subsp. enterica serovar typhimurium, s9, 1.5 h, dose 5-230 µM. The class given is toxicity, subcellular.
Data set [5] in a line: Inhibition of HDAC1/2/3/8 in human HCT-116 cells assessed as increase in H3K9/14 acetylation at 10 uM measured after 12 to 24 hrs by Western blot analysis relative to control. The class given is cell-based. To be noted: hct-116, 10 µM, time 12-24 hrs. The method in brief: as §1
The test system of another data set is NIH3T3. Nature of the data set: Cytotoxicity against mouse NIH/3T3 cells assessed as reduction in cell viability after 24 hrs by neutral red uptake assay. The class given is cell-based. To be noted: NIH3T3, 24 h. The method in brief: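 NIH3T3 fibroblasts seeded at 5 x 10^4 per well and cultured 24 h at 37 °C, 5% CO2. DMSO-solubilized samples added at 8 to 160 µM for 24 h; medium as negative control. Neutral Red medium applied 3 h, dye desorbed in acetic acid/ethanol, absorbance read at 540 nm. Three experiments, six replicates per concentration; viability normalized to % control.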

Data set [6] relates to HCT-116. In words: Cytotoxicity against human HCT-116 cells assessed as reduction in cell viability measured after 24 hrs by MTT assay. The following applies: HCT-116, 24 h. The class given is functional, cell-based. The method in brief:
(§2)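 HCT-116 cells grown in DMEM with 10% FBS, 2 mM L-glutamine and antibiotics. 2.5×10^4 cells/well treated in triplicate at 50, 25, 10, 5 and 1 µM for 12, 24 or 48 h. Then MTT 0.5 mg/ml for 3 h, supernatant removed, formazan dissolved in isopropanol, absorbance read at 570 nm. IC50 derived from the concentration series.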

Data set [7] can be described thus: Mutagenicity in Salmonella typhimurium TA100 at 5 to 230 uM measured after 90 mins in absence of rat liver S9 fraction by Ames test. The class given is toxicity. To be noted: salmonella enterica subsp. enterica serovar typhimurium, s9, 1.5 h, dose 5-230 µM. (In the Ames test, an excess of revertant colonies over the control signals mutagenicity.)
Data set [8] deals with HCT-116. In words: Cytotoxicity against human HCT-116 cells assessed as cell viability measured after 48 hrs by MTT assay relative to control. The class given is functional. The essentials:
as §2
On the technique in general: Formazan colour is commonly taken as a measure of viable cells.

Data set [9] addresses T1, Protein deacetylase HDAC6 (Homo sapiens). In words: Inhibition of HDAC6 in human U-937 cells assessed as increase in Hsp90(AcLys294) acetylation at 10 uM measured after 12 to 24 hrs by Western blot analysis. The class given is cell-based. To be noted: time 12-24 hrs. The method in brief: as §1
The nature of data set [10]: Mutagenicity in Salmonella typhimurium TA98 at 5 to 230 uM measured after 90 mins in absence of rat liver S9 fraction by Ames test. The class given is toxicity. The following applies: salmonella enterica subsp. enterica serovar typhimurium, 1.5 h, dose 5-230 µM.
In data set [11] the test system is HCT-116. Nature of the data set: Induction of apoptosis in human HCT-116 cells assessed as increase in PARP cleavage at 10 uM measured after 24 hrs by Western blot analysis. The class given is functional, cell-based. The method in brief: as §1

Calls of active or inactive are those of the source. No cut-off for these calls is given here.

As for `CCN(CC)Cc1ccc(Cn2c(=O)c(OCc3ccc(C(=O)NO)cc3)c(-c3cccnc3)c3ccccc32)cc1`, in data set [1], the “inhibition (INH)” value is recorded as “Active”. The solubility entry in [2] was “Soluble”. The IC50 with U-937 was determined as 45.5 µM; with NIH3T3, 90 µM; in the data set with HCT-116 [6], 25.7 µM. Further, the values for the fold change (FC) in data set [3] and in data set [5] were over 9 and over 6, respectively. Moreover, the Activity result is recorded as “Non-Toxic” in data set [4], “Non-Toxic” in data set [7], 10% in the data set on HCT-116 [8] and “Non-Toxic” in data set [10]. The inhibition entry in data set [9] was “inactive”. In addition, the outcome with HCT-116 [11] was Active.
